# Assay outcomes as filed in PubChem.
# Hits are enriched below; roughly 4.5% of the tested compounds scored in any of these assays.
# PfM18AAP inh: PfM18AAP enzyme inhibition; recombinant PfM18AAP, H-Glu-NHMec fluorogenic cleavage; inhibition, % at 7.35 µM; 290,000 tested, 1.2% active;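 active = inhibition above the campaign mean inhibition over all tested compounds plus 3 SD, cut at about 28% in these data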;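 also: 0% = plate median of test compound wells and 100% = 2 mM ZnCl2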
# CHOP inhibitor: blocks CHOP induction under ER stress; CHO-K1 CHOP-promoter luciferase, tunicamycin-induced, 15-18 h; 220,000 tested, 3.8% active; inhibition, % at 10 µM;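 active = compounds that reduced the stress-induced luciferase reporter signal by more than about 70% of percent inhibition, limit read from the data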;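 also: 0% = tunicamycin plus vehicle and 100% = wells without tunicamycin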
# NS3 helicase inh: HCV NS3 helicase inhibition. inhibition, % at 10.9 µM. 290,000 tested, 0.56% active. AID 1800. NS3 helicase DNA unwinding, Cy5 molecular beacon fluorescence;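 active = inhibition above the mean of all tested compounds plus 3 SD, set per campaign, cut at about 35% in these data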;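 also: 0% = DMSO wells and 100% = thioflavine S control wells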
#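 Assay system – hepatitis C virus NS3 helicase domain fragment enzyme · Buffer or medium – MOPS pH 6.5, MgCl2, DTT, Tween20, BSA · Reagent – Cy5/quencher beacon DNA duplex and ATP to start · Compound – single 10.9 µM dose · Timing – 1 h at 25 °C · Technique – Cy5 beacon fluorescence read at start and 1 h · Measure – % inhibition of unwinding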
# CHOP UPR activ: apoptotic UPR (CHOP) activation | CHO-CHOP luciferase reporter, luminescence; percent of tunicamycin response over DMSO baseline | activation, % at 10 µM | 330,000 tested, 0.34% active | AID 449763;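 active = at 10 µM dose, activation of 40% or more, normalized to positive control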;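 also: 100% = tunicamycin at 10 µg/mL and 0% = DMSO alone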
#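 Material: CHO-CHOP cells, stable luciferase reporter of PERK-eIF2a-CHOP signalling; quantity: 500 reporter cells seeded per well; buffer or medium: F12 medium containing 10% fetal bovine serum; compound: one dose, 10 µM in 0.5% DMSO; incubation: 6 h compound treatment, 37 °C; measured by: Steady-Glo luciferase luminescence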
# UPR XBP1 act: activators of adaptive arm of unfolded protein response (XBP1); CHO-XBP1 luciferase reporter, IRE1-XBP1 UPR activation, luminescence; percent of tunicamycin response, DMSO as zero; 330,000 tested, 0.33% active; activation, % at 20 µM; AID 463104;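 active = versus positive control, 20 µM dose yields 30% or more activation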;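 also: 100% = tunicamycin at 10 µg/mL and 0% = DMSO only wells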
#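 Material: CHO-XBP1 cells stably carrying IRE1-XBP1-driven luciferase reporter / Amount: 1000 cells per well / Compound: 20 µM, 1% DMSO / Times: 6 h treatment, 37 °C / Detection: luciferase luminescence / Measure: % activation of reporter signal versus tunicamycin and DMSO controls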
# p97 inhibitor: blocks human p97 ATPase activity | P55072 | recombinant p97 ATPase, Kinase-Glo ATP luminescence, 3 h | inhibition, % at 8 µM | 220,000 tested, 0.42% active | AID 1481; in the data active = inhibition above about 15%;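 also: 0% = DMSO vehicle and 100% = wells lacking enzyme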
# Target sequence (P55072 whole entry, looked up): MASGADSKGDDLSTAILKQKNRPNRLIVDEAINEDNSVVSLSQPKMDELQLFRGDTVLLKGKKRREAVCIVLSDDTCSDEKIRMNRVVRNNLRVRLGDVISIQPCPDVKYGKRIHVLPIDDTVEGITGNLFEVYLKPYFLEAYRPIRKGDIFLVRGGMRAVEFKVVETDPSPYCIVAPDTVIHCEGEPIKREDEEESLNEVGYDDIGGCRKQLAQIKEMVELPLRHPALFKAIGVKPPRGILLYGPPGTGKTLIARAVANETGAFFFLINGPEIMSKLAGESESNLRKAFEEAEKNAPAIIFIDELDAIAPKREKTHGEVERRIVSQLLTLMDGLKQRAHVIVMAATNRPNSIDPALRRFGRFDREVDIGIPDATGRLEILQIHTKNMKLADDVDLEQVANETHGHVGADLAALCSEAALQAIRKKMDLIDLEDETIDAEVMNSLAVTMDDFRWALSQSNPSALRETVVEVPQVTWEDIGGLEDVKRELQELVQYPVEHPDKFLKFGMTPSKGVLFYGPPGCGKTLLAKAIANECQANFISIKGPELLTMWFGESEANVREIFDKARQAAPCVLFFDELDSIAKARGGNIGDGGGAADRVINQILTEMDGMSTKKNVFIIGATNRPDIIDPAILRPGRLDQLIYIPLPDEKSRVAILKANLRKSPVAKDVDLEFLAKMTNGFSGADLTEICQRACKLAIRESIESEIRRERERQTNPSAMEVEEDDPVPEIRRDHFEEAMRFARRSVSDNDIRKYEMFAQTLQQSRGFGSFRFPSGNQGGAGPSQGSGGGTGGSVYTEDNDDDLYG
# Active calls of the source: *; . = not tested or not shown.
SMILES,PfM18AAP inh,CHOP inhibitor,NS3 helicase inh,CHOP UPR activ,UPR XBP1 act,p97 inhibitor
CCOCCCNC(=S)NNC(=O)CCn1nc(C)c(Br)c1C,-6,-12,-15,-1,-2,-4
O=C(CNS(=O)(=O)c1ccccc1)OCC(=O)c1ccc(Br)cc1,-6,.,3,0,-4,.
C=C[C@H]1[C@H](OC2OC(CO)C(O)C(O)C2O)OC=C(C(=O)OC)[C@H]1C[C@H]1CC(=O)C[C@H](CC(=O)CCc2ccc(O)cc2)O1 (stereo partly specified),.,.,.,0,0,.
CCC(C)[C@H](NC(=O)N1CCn2c1nc1ccccc12)C(=O)NCc1ccccc1 (stereo partly specified),7,.,-7,-2,-6,.
COc1ccc(-n2c(=S)[nH]c3cc(C(=O)NCc4ccco4)ccc3c2=O)cc1OC,4,-8,3,0,-2,4
COc1cc(/C=N/N=C(/N)c2nonc2N)cc(Br)c1OCc1ccccc1C,-2,60,-3,3,17,-3
O=C(Nc1ccc2oc(-c3ccccc3Cl)nc2c1)c1ncn[nH]1,23,52,9,8,8,-7
O=C(CSc1nnc(CNc2cccc(Cl)c2)o1)OC1CCCCC1,5,80*,-9,-1,1,3
CCOc1ccc(N(CC(=O)NCCc2ccccc2)C(=O)CCC(=O)Nc2cc(C)ccn2)cc1,-1,.,-15,0,-3,.
Cc1ccc2nc(-c3cccc(NS(C)(=O)=O)c3)cc(-c3ccccc3)c2c1,-6,85*,-9,1,0,-2
CC1CCC(C(C)C)C(OC(=O)COC(=O)c2ccc(N)cc2)C1 (stereo unspecified),-10,84*,-1,-1,-3,-1
O=C(c1cnn(C(=O)COc2ccc(Cl)cc2)c1)c1ccccc1O,30*,49,-16,-1,1,4
CC(=O)Nc1ccc(NC(=O)CSc2nnc3ccc(-c4cccnc4)nn23)cc1,.,.,.,2,1,.
O=C(CCN1C(=O)C2C3C=CC(C4CC34)C2C1=O)Oc1ccc(Br)cc1 (stereo unspecified),-3,-3,-12,0,0,-3
Cc1cnc(C(=O)OCC(=O)Nc2cc(S(=O)(=O)N3CCOCC3)ccc2Cl)cn1,.,.,.,0,0,.
O=C(Nc1ccc(C(F)(F)F)cc1)c1cc(S(=O)(=O)NCC2COc3ccccc3O2)ccc1F (stereo unspecified),7,82*,-14,-1,-2,6
Cc1cc(C)cc(C(=O)NC(CC(N)=O)c2ccc(N3CCC(Cc4ccccc4)CC3)c([N+](=O)[O-])c2)c1 (stereo unspecified),1,.,-2,-2,-1,.
CC(C)Cn1ccc(=O)n(CC(C)C)c1=O,-9,1,5,4,-1,3
Cc1ccc2c(c1)sc1nc(=O)n(-c3ccc(Cl)cc3)c(=O)n12,-11,80*,-4,3,9,-5
CCOc1ccc(N(CC(=O)Nc2ccc(F)c(F)c2)S(=O)(=O)c2c(C)noc2C)cc1,0,90*,-2,1,-2,1
N#C/C(=C\c1cn(Cc2ccc(F)cc2)c2ccccc12)C(=O)NCc1ccco1,0,77*,10,-1,0,3
COc1cccc(/C(O)=C/c2nc3ccc(C(=O)NCCc4ccc(Cl)cc4)cc3[nH]c2=O)c1,0,83*,-3,.,.,-2
O=C(O)Cc1cn(Cc2cccc(Cl)c2)c2ccccc12,9,4,5,-1,2,3
c1cc2c(cc1-c1csc(NNC3=NCCCCC3)n1)OCCO2,41*,4,-14,3,-3,4
CC1Cc2nc(SCC(=O)Nc3nc4ccccc4s3)n(C)c(=O)c2S1 (stereo unspecified),-8,75*,-1,1,0,-2
SMILES,PfM18AAP inh,CHOP inhibitor,NS3 helicase inh,CHOP UPR activ,UPR XBP1 act,p97 inhibitor
CCCc1ccc(OCc2ccc(C(=O)OC)o2)c(OC)c1,6,78*,-6,3,0,6
O=C(Nc1nncs1)c1ccc2c(c1)OCO2,29*,.,6,1,0,.
Nc1nc2c(s1)CCc1c-2cnn1-c1ccccc1,-2,-63,8,5,1,16*
CCOc1ccccc1NS(=O)(=O)c1c(C)[nH]c(C)c1C(=O)N1CCCCC1,-15,.,3,1,0,.
Cc1cc(N2C(=O)C(O)=C(C(=O)c3cc4ccccc4o3)C2c2ccc(Cl)cc2)no1 (stereo unspecified),26,.,32,2,-1,.
O=C(NC1CCCCC1)C(c1ccc(F)cc1)N(Cc1ccco1)C(=O)Cn1nnc2ccccc21 (stereo unspecified),0,74*,-3,0,0,1
CCOc1cc2[nH]c(=S)n(CCC(=O)NCc3ccco3)c(=O)c2cc1OCC,3,4,0,1,-2,1
CC[C@H](C)/C=C/C1=CC2=C(Cl)C(=O)[C@@]3(C)OC(=O)C(C(=O)[C@H](C)[C@@H](C)O)=C3C2=CO1,.,.,.,-2,1,.
C=CCNc1nc(C(=O)OCC(=O)NCc2ccccc2OC)cs1,.,.,.,-1,-1,.
CCOc1ccc(NC(=O)Cn2ncc3ccccc32)cc1,-5,.,-13,9,-4,.
CCOCC(=O)Nc1nc2ccc(C)cc2s1,5,-64,9,-1,-3,0
Cc1csc(SCCn2c(N3CCCC3)nc3c2c(=O)[nH]c(=O)n3C)n1,-9,-24,7,-2,1,15*
Cc1cc(C)c(CN2CCC(n3nccc3NC(=O)C3CCOC3)CC2)cc1C (stereo unspecified),3,.,6,1,-3,.
Fc1ccc(-n2c(-c3ccc4c(c3)OCO4)n[nH]c2=S)cc1Cl,22,-32,0,0,1,13
Nc1ccc2oc(-c3cccc4ccccc34)nc2c1,2,81*,-4,-6,-8,-1
COc1ccc(/C=C/C(=O)Nc2sc(Cc3ccccc3)c(C)c2C(N)=O)cc1,0,75*,1,6,6,4
Cc1cc(/C=C2/NC(=O)NC2=O)c(C)n1-c1ccc(N2CCOCC2)cc1,9,-9,2,-2,-3,1
CC1=NN(c2ccccc2)C(=O)/C1=C\C=C\c1ccccc1,5,-19,8,3,-1,1
CCc1ccc(NC(=O)c2c(C(=O)Nc3ccccc3)sc3nc(C)cc(=O)n23)cc1,4,82*,5,3,-2,2
N#Cc1c(Nc2ccc(F)cc2)sc(C(=O)c2ccc(F)cc2)c1N,3,76*,10,-1,4,0
CC(C)CN(c1ccccc1)S(=O)(=O)c1nnc(NC(=O)C(C)C)s1,1,.,14,1,-1,.
N#Cc1ccc(OCc2noc(-c3ccsc3)n2)cc1,-11,5,-8,3,3,-10
OCCN1CCN(C(=S)c2ccc(Br)cc2)CC1,30*,14,12,1,-2,-5
